Screens deposited in PubChem BioAssay by The Scripps Research Institute Molecular Screening Center.
PKA-R2B act = PKA-R2B complex activation; AID 504700; PKA-R2B holoenzyme dissociation, Cy5-IP20 fluorescence polarization; R2B truncated from residue 108, S112A mutant; 0% DMSO only, 100% 113 µM cGMP; P22694+P31323; 0.079% of 340,000 active; activation, % at 11.4 µM;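 active means activation above a cutoff set at the mean over all compounds plus 3 SD, cut at about 18% in these data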;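 further: higher means more holoenzyme dissociation and a rise in polarization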
Target sequence (P31323 whole entry, looked up, other chains not shown, the tested form may be a part): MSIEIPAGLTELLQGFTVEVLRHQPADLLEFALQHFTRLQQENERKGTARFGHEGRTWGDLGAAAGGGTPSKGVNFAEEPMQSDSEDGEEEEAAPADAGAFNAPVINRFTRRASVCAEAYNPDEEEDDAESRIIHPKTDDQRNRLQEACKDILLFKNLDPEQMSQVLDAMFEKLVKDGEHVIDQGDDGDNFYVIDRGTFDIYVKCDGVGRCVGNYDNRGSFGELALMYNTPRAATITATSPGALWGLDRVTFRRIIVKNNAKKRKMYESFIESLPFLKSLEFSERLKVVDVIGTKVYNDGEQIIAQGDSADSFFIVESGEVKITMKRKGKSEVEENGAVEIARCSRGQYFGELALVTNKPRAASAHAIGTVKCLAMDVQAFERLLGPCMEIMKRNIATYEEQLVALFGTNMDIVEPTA
IMP-1 inh = inhibitors of Pseudomonas aeruginosa IMP-1 metallo-beta-lactamase; purified IMP-1, nitrocefin hydrolysis, epi-absorbance fluorescence; inhibition, % at 5.6 µM; 0.45% of 290,000 active;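 active means inhibition above the mean plus 3 SD of all compounds in the same screening run, cut at about 4.5% in these data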
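Assay system: purified recombinant IMP-1 beta-lactamase. Input: IMP-1 0.2 nM before substrate addition. Buffer or medium: Zinc- and detergent-supplemented HEPES buffer, pH 7.1. Schedule: 25 °C, 15 min preincubation, 25 min reaction. Signal: Epi-absorbance fluorescence, 480 nm excitation, 530 nm emission. Evaluation: percent inhibition from optical density relative to buffer-blank wells.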
bovine MsrA act = bovine methionine sulfoxide reductase A activation; purified bovine MsrA, absorbance read-out; 0.3% of 360,000 active; activation, % at 10.6 µM; in the data active means activation above about 7.5%
PKA-R1A activ = activators of PKA-R1A complex. PKA-R1A dissociation, Cy5-IP20 fluorescence polarization; scaled: DMSO 0%, 113 µM cGMP 100%. activation, % at 11.4 µM. 0.083% of 340,000 active;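 active means percent activation above the mean of all tested compounds plus 3 SD, cut at about 19% in these data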;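 further: higher means more PKAc released from R1A so a rise in polarization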
VIM-2 inh = blocks Pseudomonas aeruginosa VIM-2 metallo-beta-lactamase; purified VIM-2, nitrocefin hydrolysis, epi-absorbance fluorescence; 0.89% of 290,000 active; inhibition, % at 5.6 µM;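 active means inhibition above the mean of all tested compounds plus 3 SD, cutoff set per screening run, cut at about 7.5% in these data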;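 further: red hydrolysis product quenches plate fluorescence so inhibitors raise well fluorescence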
MsrA inhibitor = inhibitors of bovine MsrA. 0.75% of 360,000 active. purified bovine MsrA, absorbance read-out. inhibition, % at 15.5 µM. AID 651718; in the data active means inhibition above about 4.5%
Numbers stand for hits; - = inactive; . = no result given. Sampled rows, rich in hits. Any-hit rate of the full collection: about 2.1%.

SMILES | PKA-R2B act | IMP-1 inh | bovine MsrA act | PKA-R1A activ | VIM-2 inh | MsrA inhibitor
N=c1c(C(=O)NCCN2CCOCC2)cc2c(=O)n3ccccc3nc2n1Cc1ccc(F)cc1 | - | - | - | - | 8.1 | -
COc1ccc(NC(=O)c2cc(C3CCCCN3C(=O)c3ccccc3)on2)c(C)c1 (stereo unspecified) | . | . | - | . | . | -
Cn1ccnc1SCC(=O)Nc1cccc2ccccc12 | - | - | - | - | - | -
CCN(CC)CCNC(=O)c1c(C)n(-c2ccccc2)c2cc(Br)c(OC)cc12 | - | - | - | - | 8.0 | -
S=c1[nH]nc(CCc2nc3ccccc3[nH]2)n1-c1cccc(Cl)c1 | - | - | - | - | 7.7 | -
O=C(NCc1ccco1)c1cc2nc(-c3cccs3)cc(C(F)(F)F)n2n1 | - | - | - | - | 8.6 | -
O=C(O)c1cc([N+](=O)[O-])ccc1Nc1ccccc1 | - | - | - | - | - | -
O=C1CSC(=S)N1N=Cc1c[nH]c2ccc(Br)cc12 | - | . | - | - | . | -
CCOC(=O)c1c[nH]c2c(Cl)ccc(Cl)c2c1=O | - | - | - | - | 8.6 | -
Fc1cccc(Nc2c3c(nc4ccccc24)CCC3)c1 | - | - | - | - | - | -
Cc1ccc(Cl)c2c(N=Nc3ccccc3)c(O)[nH]c12 | - | 4.6 | - | - | - | -
CCCc1cc(NCc2ccccn2)n2c(nc3ccccc32)c1C#N | - | - | - | - | - | -
COC(=O)c1ccc2nc(-c3ccc(Cl)cc3)c(Cc3ccccc3)n2c1 | . | . | . | . | . | -
CN(C)c1cccc(C(=O)OCC(=O)Nc2ccccc2-c2ccccc2)c1 | - | - | - | - | - | -
C[C@@H]1CN([C@@H](C)CO)C(=O)CCCn2nncc2CO[C@H]1CN(C)C(=O)Nc1ccc(N2CCN(C)CC2)cc1 | . | . | . | . | . | -
OCc1nnc2c3ccccc3c(-c3ccccc3)nn12 | - | - | - | - | 11.1 | -
CCNCCNC(=O)c1c(O)c2cccc3c2n(c1=O)CCC3 | - | - | - | - | 8.5 | -
COc1cccc(C(=O)Nc2ccc(Oc3nnc(-c4ccccc4)c4ccccc34)cc2)c1 | . | . | . | . | . | -
CCOc1cc(/C=C2\SC(=O)N(c3ccc(O)cc3)C2=O)ccc1O | - | - | - | - | 10 | -
O=C(Nc1ccccc1N1CCOCC1)[C@@H]1O[C@H](CO)[C@H](O)[C@H](O)[C@H]1O | . | . | - | . | . | -
O=[N+]([O-])c1c(O)c(Cl)cc(Cl)c1Cl (tested in a mixture with another compound) | - | . | - | - | . | -
O=C(CN1C(=O)/C(=C/c2ccco2)SC1=S)Nc1ccc(C(=O)O)c(O)c1 | - | 7.2 | - | - | - | -
COC(=O)c1ccc(N(C(=O)c2ccco2)C(C(=O)NC2CCCC2)c2ccco2)cc1 (stereo unspecified) | - | 4.5 | - | - | - | -
Cc1ccc2nc(SCC(=O)Nc3cccc(F)c3)nc(=O)n2c1 | - | . | - | - | . | 5.1
O=C(CN1C(=O)C2CCCCC2C1=O)Nc1nc(-c2ccccn2)cs1 (stereo unspecified) | - | - | - | - | - | -
SMILES | PKA-R2B act | IMP-1 inh | bovine MsrA act | PKA-R1A activ | VIM-2 inh | MsrA inhibitor
CCOC(=O)C1=C(COC(=O)c2cccnc2SC)NC(=O)NC1C (stereo unspecified) | - | . | - | - | . | -
COCCn1c(C)cc(C(=O)CSc2cc(C)c3ccccc3n2)c1C | - | 5.7 | - | - | - | -
CC(C)C(NS(=O)(=O)c1cccs1)C(=O)NCCCN1CCCCCC1 (stereo unspecified) | - | - | - | - | - | -
O=C(CC(C(=O)c1ccccc1)c1ccccc1)c1ccccc1 (stereo unspecified) | - | . | - | - | . | -
Fc1cccc(/C=N/Nc2nncc3ccccc23)c1 | - | - | - | - | - | -
COC(=O)[C@H](Cc1ccccc1)N[C@H](c1ccc(OC)cc1)[C@@H](O)Cc1ccccc1 | . | . | . | . | . | -
CCN(/N=C/c1ccc(Cl)cc1)c1cc(=O)n(C)c(=O)[nH]1 | - | - | - | - | - | -
CC(C)(C)OC(=O)N1CCC(NC(=O)c2nc[nH]c2C(=O)NCc2ccccc2)CC1 | - | . | - | - | . | -
N#C/C(=C\c1ccco1)C(=O)NCC1CCCO1 (stereo unspecified) | - | - | - | - | - | 7.0
CCc1c(-c2ccc(Cl)cc2)ncn1CCc1ccccc1OC | . | . | . | . | . | -
CCCCN(CCCC)CCCNC(=O)Cn1cc(C)c(=O)[nH]c1=O | . | . | . | . | . | -
CN(C)c1nc(N)c(C#N)c(C#N)c1C#N | - | . | - | - | . | -
CC(=O)Nc1ccc(CNc2nc3cc(-c4cccc(C(F)(F)F)c4)sc3c(=O)n2C)cc1 | . | . | - | . | . | -
COc1cccc(-c2nc(C(=O)NCCCN3CCOCC3)cc3c2[nH]c2ccccc23)c1 | - | - | - | - | 8.2 | -
CCOC(=O)C(C(=O)OCC)C(C)(C)/C(C)=N\Nc1ccc([N+](=O)[O-])cc1[N+](=O)[O-] | - | - | - | - | - | -
Cc1cc(-c2n[nH]c(=S)n2CC(C)C)cs1 | - | - | - | - | 8.6 | -
Cc1cccc2nc(-c3ccccc3)c(-c3ccc(CN4CCC(n5cc(-c6ccccc6)[nH]c5=O)CC4)cc3)nc12 | . | . | . | . | . | -
CCn1c(=O)c2c(nc3n2CCS3)n(C)c1=O | - | - | - | - | - | -
Cc1ccc(CC2C(=O)N(c3ccc(C)cc3)C(=O)C2C)cc1 (stereo unspecified) | - | - | - | - | - | -
Cc1ccc(CSc2ncnc3c2cnn3Cc2ccccc2)cc1C | - | - | - | - | - | -
O=[N+]([O-])c1ccc2c(c1N1CCCCC1)=NC1(CCCCC1)[N+]=2[O-] | - | - | - | - | - | -
Cc1cc(NC(=O)Cc2cccs2)no1 | - | 6.8 | - | - | - | -
COCCCNC(=S)NNC(=O)c1csc(C)n1 | - | 8.7 | - | - | - | -
O=C(O)c1ccc2c(c1)[C@@H]1C=CC[C@@H]1[C@H](c1ccccn1)N2 | - | 5.6 | - | - | - | -
CCOc1cc(CNc2ncc(-c3ccc(OC)cc3)n2C)ccc1O | - | 4.8 | - | - | - | -
CC(=O)c1cccc(Nc2c3c(nc4ccccc24)CCC3)c1 | - | - | - | - | 10 | -
CCc1nc(N=C(N)N)nc2ccccc12 | . | - | . | . | - | -
